Test results published in ChEMBL document CHEMBL1275360, “1-Bromo-3-(1',1'-dimethylalkyl)-1-deoxy-Δ(8)-tetrahydrocannabinols: New selective ligands for the cannabinoid CB(2) receptor” (Bioorg Med Chem, 2010).

Experiments:
[1] = target: Cannabinoid receptor 1 (Rattus norvegicus, UniProt P20272); test: Displacement of [3H]CP-55940 from CB1 receptor in Sprague-Dawley rat brain membranes after 1 hr by liquid scintillation spectrophotometry; assay type: cell membranes, Membrane
Outline: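 Membranes from whole rat brain (CB1) or human CB2-expressing CHO cells (CB2) were incubated 1 hr at 30°C with 1 nM [3H]CP-55,940 and six competitor concentrations (0.1 nM–10 μM). Buffer contained 5 mg/ml BSA, ethanol ≤0.4%. Nonspecific binding was defined with 1 μM CP-55,940. Separation on polyethyleneimine-treated GF/B filters, then scintillation counting. IC50 from log-linear regression, Ki via Cheng-Prusoff; triplicate, 3–6 repeats.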

[2] = Selectivity ratio of IC50 for CB1 receptor in Sprague-Dawley rat brain membranes to IC50 for human CB2 receptor; assay type: cell membranes; details: Membrane
[3] = target: T1, Cannabinoid receptor 2 (Homo sapiens, UniProt P34972); test: Displacement of [3H]CP-55940 from human CB2 receptor expressed in CHO cells after 1 hr by liquid scintillation spectrophotometry; assay type: cell-based
T1 sequence (P34972 whole entry): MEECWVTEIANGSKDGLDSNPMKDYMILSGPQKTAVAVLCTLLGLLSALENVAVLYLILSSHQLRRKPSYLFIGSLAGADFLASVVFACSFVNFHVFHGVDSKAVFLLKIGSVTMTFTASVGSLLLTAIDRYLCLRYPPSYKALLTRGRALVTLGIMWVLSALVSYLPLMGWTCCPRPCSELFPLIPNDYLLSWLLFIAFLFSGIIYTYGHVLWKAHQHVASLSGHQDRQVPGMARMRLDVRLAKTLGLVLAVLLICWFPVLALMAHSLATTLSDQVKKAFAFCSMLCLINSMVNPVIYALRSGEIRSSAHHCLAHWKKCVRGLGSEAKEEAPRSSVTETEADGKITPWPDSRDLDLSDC

[4] = target: T1, Cannabinoid receptor 2; test: Agonist activity at human CB2 receptor expressed in CHO cells assessed as stimulation of [35S]GTPgammaS binding after 1.5 hrs by liquid scintillation spectrophotometry; assay type: functional, cell-based
Outline: (§1)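 Membranes from CB2-CHO cells grown in DMEM/Ham F-12 with G418 and 5% fetal calf serum. Reactions used 10 μg membrane protein with 10 μM GDP, 0.1 nM radiolabelled GTPγS, 1 mg/mL BSA and varied drug concentrations in NaCl/EGTA Tris buffer pH 7.4, for 1.5 hr at 30°C. Nonspecific binding (unlabeled GTPγS) subtracted; filtration, scintillation counting. Nonlinear regression; Emax relative to 3 μM CP-55,940; mean ± SEM, ≥3 experiments in triplicate.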

[5] = target: T1, Cannabinoid receptor 2; test: Agonist activity at human CB2 receptor expressed in CHO cells assessed as stimulation of [35S]GTPgammaS binding after 1.5 hrs by liquid scintillation spectrophotometry relative to CP-55940; assay type: functional, cell-based; outline: as §1
[6] = target: T1, Cannabinoid receptor 2; test: Binding affinity to CB2 receptor
[7] = target: Cannabinoid receptor 1 (Homo sapiens, UniProt P21554); test: Binding affinity to CB1 receptor
Chain of Cannabinoid receptor 1 (Homo sapiens, UniProt P21554) (P21554 whole entry): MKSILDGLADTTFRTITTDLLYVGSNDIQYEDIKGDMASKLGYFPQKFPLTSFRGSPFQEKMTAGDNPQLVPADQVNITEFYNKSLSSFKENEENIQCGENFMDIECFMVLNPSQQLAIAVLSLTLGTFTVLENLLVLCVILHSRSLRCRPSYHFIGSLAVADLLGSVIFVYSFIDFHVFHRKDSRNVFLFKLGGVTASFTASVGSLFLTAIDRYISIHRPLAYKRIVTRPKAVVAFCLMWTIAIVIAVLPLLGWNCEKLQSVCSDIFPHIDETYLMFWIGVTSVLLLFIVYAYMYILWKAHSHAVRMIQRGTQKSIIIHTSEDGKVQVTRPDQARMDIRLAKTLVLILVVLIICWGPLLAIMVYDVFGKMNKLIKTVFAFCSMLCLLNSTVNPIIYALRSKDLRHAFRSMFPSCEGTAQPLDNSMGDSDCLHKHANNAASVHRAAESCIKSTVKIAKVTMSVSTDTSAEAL

Chain of Cannabinoid receptor 1 (Rattus norvegicus, UniProt P20272) (P20272 whole entry): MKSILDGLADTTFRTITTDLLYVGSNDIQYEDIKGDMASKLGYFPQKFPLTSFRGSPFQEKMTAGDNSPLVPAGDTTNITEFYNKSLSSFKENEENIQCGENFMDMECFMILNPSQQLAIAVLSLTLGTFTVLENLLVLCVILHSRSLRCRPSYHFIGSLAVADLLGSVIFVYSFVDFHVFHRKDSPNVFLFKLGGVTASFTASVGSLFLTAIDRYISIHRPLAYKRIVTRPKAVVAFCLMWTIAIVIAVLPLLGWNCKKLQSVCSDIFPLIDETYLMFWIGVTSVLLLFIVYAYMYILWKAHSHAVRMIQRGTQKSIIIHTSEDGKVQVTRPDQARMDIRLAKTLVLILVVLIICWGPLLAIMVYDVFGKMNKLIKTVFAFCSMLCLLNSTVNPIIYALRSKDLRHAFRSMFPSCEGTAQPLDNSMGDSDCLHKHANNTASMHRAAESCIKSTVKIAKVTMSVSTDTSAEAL

Structure (SMILES): CCCCC(C)(C)c1cc(Br)c2c(c1)OC(C)(C)[C@@H]1CC=C(C)C[C@@H]21
- Ki [1]: 1140 nM
- Ratio Ki [2]: 16
- Ki [3]: 71 nM

Structure (SMILES): CCCCCCC(C)(C)c1cc(Br)c2c(c1)OC(C)(C)[C@@H]1CC=C(C)C[C@@H]21
- Ki [1]: 562 nM
- EC50 [4]: 15 nM
- Ratio Ki [2]: 27
- Ki [3]: 34 nM
- Emax [5]: 91%

Structure (SMILES): CCCC(C)(C)c1cc(Br)c2c(c1)OC(C)(C)[C@@H]1CC=C(C)C[C@@H]21
- Ki [1]: > 10000 nM
- Ratio Ki [2]: 38
- Ki [3]: 265 nM

Structure (SMILES): CCCCCCC(C)(C)c1ccc2c(c1)OC(C)(C)[C@@H]1CC=C(CO)C[C@@H]21
- Ki [6]: 0.032 nM
- Ki [7]: 1.2 nM

Structure (SMILES): CCCCCCC(C)(C)c1ccc2c(c1)OC(C)(C)[C@@H]1CC=C(C)C[C@@H]21
- Ki [6]: 2.9 nM
- Ki [7]: 23 nM

Structure (SMILES): CCCC(C)(C)c1ccc2c(c1)OC(C)(C)[C@@H]1CC=C(C)C[C@@H]21
- Ki [1]: 677 nM
- EC50 [4]: 4 nM
- Ratio Ki [2]: 294
- Emax [5]: 112%

Structure (SMILES): CCCCCc1cc(Br)c2c(c1)OC(C)(C)[C@@H]1CC=C(C)C[C@@H]21
- Ki [1]: > 10000 nM
- Ratio Ki [2]: 18
- Ki [3]: 555 nM

Structure (SMILES): CCCCCC(C)(C)c1cc(Br)c2c(c1)OC(C)(C)[C@@H]1CC=C(C)C[C@@H]21
- Ki [1]: 1440 nM
- EC50 [4]: 28.6 nM
- Ratio Ki [2]: 52
- Ki [3]: 28 nM
- Emax [5]: 92.3%
